The list is not random: actives were taken first. Their share in the collection is about 2.2%.
SF1 activator: activators of human SF-1, primary screen, cell-based, CHO-K1, Gal4-SF-1 LBD, luciferase luminescence; Steroidogenic factor 1 (Homo sapiens), Q13285; CHO-K1 Gal4-SF-1 LBD luciferase reporter; % increase over DMSO SF-1-specific signal; activation, % at 10 µM; hit rate 1.9% among 65,000; AID 522, 2006;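 active means activation above the mean activation of all tested compounds plus 3 SD, cut at about 50% in these data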
Target sequence (Q13285 whole entry, looked up, the tested form may be a part): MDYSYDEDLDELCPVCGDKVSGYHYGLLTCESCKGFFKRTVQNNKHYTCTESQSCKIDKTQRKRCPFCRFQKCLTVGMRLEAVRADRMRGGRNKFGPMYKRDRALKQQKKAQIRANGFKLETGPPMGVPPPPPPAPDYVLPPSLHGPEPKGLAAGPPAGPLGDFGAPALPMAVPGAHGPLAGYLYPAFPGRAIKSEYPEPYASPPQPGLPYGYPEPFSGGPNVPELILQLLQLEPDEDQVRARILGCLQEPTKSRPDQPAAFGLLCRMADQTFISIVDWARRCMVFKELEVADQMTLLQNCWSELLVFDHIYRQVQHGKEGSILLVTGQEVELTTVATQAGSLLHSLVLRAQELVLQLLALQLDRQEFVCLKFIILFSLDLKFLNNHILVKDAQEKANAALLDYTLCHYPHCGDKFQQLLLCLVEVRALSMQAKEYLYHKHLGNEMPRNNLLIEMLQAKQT
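Test system: CHO-K1 cells with Gal4–hSF-1 LBD chimera plus Gal4-driven luciferase; Input: 4,000 cells/well; Compound: 10 µM only; Times: 20 h compound treatment, 37 °C; Measured by: steady-glow luciferase luminescence, read after 15 min reagent incubation; Measure: percent activation versus DMSO; Control set: DMSO and mock-transfected background; Replicates: one test per compound.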
MT1-MMP txn act: MT1-MMP promoter reporter activation – cell-based, luciferase luminescence, primary screen; activation factor at 10 µM; hit rate 0.16% among 86,000; HT1080 MT1-MMP promoter luciferase reporter, overnight; hits give high values; AID 750, 2007;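 active means activation factor of at least 2 for MT1-MMP transcription at 10 µM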
CD11b adhes inh: inhibitors of CD11b/CD18 adhesion to fibrinogen, primary screen, K562 cells, luminescence; hit rate 0.54% among 93,000; inhibition, % at 10 µM; ATPlite luminescence; Mn2+ added to activate the integrin; Integrin beta-2 (Homo sapiens) + Integrin alpha-M (Homo sapiens), P05107+P11215;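 active means primary inhibition of 50% or more at 10 µM, then 40% or more on retest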
Mac1 fbg enh: enhancers of CD11b/CD18 adhesion to fibrinogen, primary screen, K562 cells, luminescence. ATPlite luminescence. activation, % at 10 µM. Integrin beta-2 (Homo sapiens) + Integrin alpha-M (Homo sapiens), P05107+P11215. hit rate 0.07% among 93,000. AID 1499, 2009;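 active means 10 µM primary screen giving 50% or more activity, confirmed by 40% or more on retest at that dose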
RORA act: activators of orphan receptor RORA, primary screen, cell-based, luminescence | AID 560, 2006 | CHO-K1 Gal4-RORA LBD luciferase reporter; percent increase over mock-subtracted basal signal | activation, % at 10 µM | Nuclear receptor ROR-alpha (Homo sapiens), P35398 | hit rate 1.5% among 65,000;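 active means activation above the mean of all tested compounds plus 3 SD, cut at about 49% in these data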;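 further: 0% = DMSO-treated RORA cells and 100% = added signal equal to DMSO minus mock-transfected cells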
Calb biofilm kill: clotrimazole potentiators killing Candida biofilms, primary screen, with clotrimazole, Alamar Blue. C. albicans biofilm + clotrimazole. AID 834, 2007. inhibition, % at 6 µM. hit rate 0.14% among 85,000;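 active means inhibition above 20%; inactive means inhibition below 20%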;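 further: preformed 24 hr biofilms exposed to compound for 48 hr; 0% = biofilm without compound and 100% = blank killed by clotrimazole plus chlorhexidine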
The depositor's hits bear a star; . = no result shown.

SMILES | SF1 activator | MT1-MMP txn act | CD11b adhes inh | Mac1 fbg enh | RORA act | Calb biofilm kill
CC(C)c1nnc(NC(=O)c2cnccn2)s1 | 50.7* | 1.4 | -8.9 | 1.8 | 32.2 | 3.6
CN(c1ccc(C(=O)N2CCN(Cc3ccc4c(c3)OCO4)CC2)cc1)S(=O)(=O)c1ccccc1 | . | 1.2 | 16.9 | -3.7 | . | 1.2
COc1cc(-c2nnc3sc(-c4ccccn4)nn23)cc(OC)c1OC | -8.1 | 1 | . | . | 3.5 | -1.1
COc1ccc(OCC(=O)Nc2cccc(-c3nc4ccccc4o3)c2)cc1 | 44.1 | 1.4 | 13.2 | 0.6 | 56.7* | -2.0
Cc1ccc(C2C(/C=C3/SC(=S)NC3=O)=C(c3cccs3)Oc3ccccc32)cc1 (stereo not given) | . | 1.2 | 78.0* | 1.8 | . | 3.1
Cc1csc(NC(=O)CSc2nnc(-c3ccoc3C)o2)n1 | 29.6 | 1.3 | 22.4 | -0.4 | 60.6* | 6.9
COc1cc(OC)cc(C(=O)Nc2ccc(-n3cnnn3)c(C)c2)c1 | 54.1* | 1.6 | -5.8 | -1.1 | 50.1* | 5.8
CCOc1ccc2nc(N3CCOCC3)nc(C)c2c1 | 47.3 | 1 | -25.6 | -1.8 | 50.6* | 4.6
O=C(NC1CCCCC1)C12CC3CC(CC(Cl)(C3)C1)C2 | . | . | 4.0 | -1.3 | . | .
Cc1cccc(NCc2nc3ccccc3n2C)c1 | . | 1.6 | 16.0 | -2.5 | . | 2.4
COc1ccc(CC(=O)Nc2ccc(-c3noc(-c4cccc(OC)c4)n3)cc2)cc1 | -24.4 | 0.9 | . | . | 15.2 | -3.5
CC(C)CC1NC(=O)N(CC(=O)c2ccc3c(c2)OCCO3)C1=O (stereo not given) | 83.9* | 1.2 | -16.7 | -1.1 | 57.4* | 13.4
O=C(Nc1nc2c(s1)CCCC2)c1cc2n(n1)C(C(F)(F)F)CC(C1CC1)N2 (stereo not given) | 55.7* | 1.7 | 1.2 | 2.7 | 117.5* | 6.2
Cc1ccc(OCCCCn2cnc3ccccc32)c(C)c1 | . | 1.4 | 85.8* | -9.2 | . | 5.7
C/C(N)=C(/C#N)C(=O)CSc1ccc2c(c1)OCCO2 | 57.9* | 1.2 | 1.9 | -3.6 | -2.2 | .
O=C(Nc1ccc2nc(-c3ccc(Br)o3)[nH]c2c1)c1ccco1 | 30.4 | 1.3 | . | . | 54.7* | 0.2
CCCc1c(C)c2ccc(OCC(C)=O)cc2oc1=O | 20.8 | 1.5 | 7.2 | -1.5 | 11.2 | -1.8
O=C(O)C1C2C=CC(C2)C1C(=O)NC1CCS(=O)(=O)C1 (stereo not given) | -6.1 | 1.1 | 4.0 | 0.3 | 17.4 | 5.6
COCCOC(=O)c1c(NC(=O)CN2CCCc3ccccc32)sc(C(N)=O)c1C | . | . | -19.2 | -0.4 | . | .
Cn1cccc1-c1nc2ccc(NC(=O)c3cccs3)cc2[nH]1 | -1.7 | 1.6 | 6.7 | 4.8 | 25.9 | .
O=C(C1CC1)N1CCC(c2nc(-c3ccc(S(=O)(=O)NCC4CCCO4)cc3)no2)CC1 (stereo not given) | -5.5 | 1 | 61.9* | -2.7 | 0.4 | 7.0
CCOC(=O)c1ccc(NS(=O)(=O)N2CCCCCC2)cc1 | 24.0 | 1.3 | 10.3 | 7.8 | 49.4* | 6.2
COC(=O)C1(CC(C)C)C=CCN1C(=O)c1ccccc1 (stereo not given) | . | 1 | . | . | . | .
CCCCCCN(C(=O)CCCCCN1C(=O)NC(C2CCCCC2)C(C(=O)OCc2ccccc2)=C1C)C(C(=O)NCCCC)c1ccc(OCC(=O)OC)c(C(=O)OC)c1 (stereo not given) | . | 1.1 | . | . | . | .
c1csc(-c2nc3nc4ccccc4nc3n2Cc2ccc3c(c2)OCO3)c1 | 63.2* | 1.5 | . | . | 42.7 | 4.6
SMILES | SF1 activator | MT1-MMP txn act | CD11b adhes inh | Mac1 fbg enh | RORA act | Calb biofilm kill
COC(=O)c1ccc(COC(=O)c2[nH]c(C)c(C(C)=O)c2C)o1 | -25.1 | 1.1 | 76.4* | -8.4 | 2.1 | 8.2
O=C1[O][Bi][O]c2ccccc21 | . | 1.1 | . | . | . | 9.4
CC1(C)CC(=O)c2cnc(N)nc2C1 | . | 2.4* | . | . | . | 7.8
COC(=O)c1sccc1NC(=O)CSc1nnnn1-c1ccccc1C | . | 1.1 | 1.2 | 1.6 | . | 26.9*
COC(=O)c1ccc(C(NC(=O)OCc2ccccc2)/C(I)=C/[C@@H](C)C(=O)NCCc2c[nH]c3ccccc23)cc1 (stereo not given in full) | . | 1.1 | . | . | . | .
CCn1nnnc1SCC(=O)Nc1nc2ccc(OC)cc2s1 | . | 1.1 | . | . | . | 5.7
CCN(CC)S(=O)(=O)c1ccc(NC(=O)COC(=O)CCc2cc(OC)c(OC)c(OC)c2)cc1 | . | . | 4.2 | -0.9 | . | .
CCN(CC)c1ccc(/C=N/N2CCOCC2)cc1 | . | . | -21.2 | -0.3 | . | .
COC(=O)[C@@H]1C[C@H]2CC[C@H](O)C[C@H]2N1Cc1ccccc1OS(=O)(=O)c1ccc(C)cc1 | . | 0.7 | . | . | . | .

Screening results: PubChem BioAssay, several laboratories
